Our source for the inhibition, IC50 and Ki values is ChEMBL document CHEMBL1124562, “(3-Amino-2-oxoalkyl)phosphonic acids and their analogues as novel inhibitors of D-alanine:D-alanine ligase” (J Med Chem, 1989).

The subject of test [1] is Enterococcus faecalis. Put plainly: Percent inhibition of D-Alanine-D-Alanine Ligase at 10e-3 M of the compound. The method, boiled down: (§1)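 Enzyme was a 50% ammonium sulphate fraction from sonicated Streptococcus faecalis ATCC 8043 extract (0.38 units/mg). Inhibitor was preincubated 40 min at room temperature with enzyme, 0.008 M MgCl2, 0.01 M KCl and 0.05 M Tris-Cl pH 7.9. Then 0.005 M ATP and 0.005 M (14C-1)-D-alanine were added and the mix held 30 min at 37 °C. Radiolabelled product was resolved by silica TLC and integrated.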

Test [2] is described as follows: Inhibition of DAla-DAla Ligase at 10e -3 M of the compound. Details: species or system Enterococcus faecalis. The gist of the method: as §1
The nature of test [3]: Inhibition of DAla-DAla Ligase by the compound. Details: species or system Enterococcus faecalis. The method, boiled down: as §1
For test [4], the system named is Enterococcus faecalis. Kind of test: Percent inhibition of DAla-DAla Ligase at 10e -3 M of the compound. The method, boiled down: as §1
Test [5] can be described thus: Inhibition of D-Alanine-D-Alanine Ligase Ligase by the compound. Details: species or system Enterococcus faecalis. The method, boiled down:
as §1

Test [6] has as its system Enterococcus faecalis. Put plainly: Percent inhibition of DAla-DAla Ligase at 10e-3 M of the compound. The method, boiled down: as §1

In the test with Enterococcus faecalis [1], `CC[C@@H](N)C(=O)CP(=O)(O)O` gave an inhibition of 26%.
Still for that read-out and setting: under `C[C@H](N)C(=O)CP(=O)(O)O` stands 14%.
Regarding `C[C@@H](N)P(=O)(O)O`, the IC50 in test [2] came out at 930 µM.
In the case of `C[C@@H](N)C(O)CP(=O)(O)O` (some centres undefined), in the test with Enterococcus faecalis [1], the inhibition was determined as 25%.
Regarding `C[C@@H](N)C(=O)NP(=O)(O)O`, the Ki in test [3] turned out to be 50 µM. The same molecule came in with an inhibition with Enterococcus faecalis [4] of 85%.
In the case of `N[C@@H]1CONC1=O` [CYCLOSERINE], affinity in test [3] was put at a Ki of 250 µM.
In test [5], `NC(CCC(=O)CP(=O)(O)O)C(=O)O` (centres undefined) registered a Ki of 500 µM.
In turn, `CC(C(=O)[C@@H](C)N)P(=O)(O)O` (some centres undefined) yielded an inhibition with Enterococcus faecalis [1] of 18%.
As to `C[C@@H](N)C(=O)CP(=O)(O)O`, in the test with Enterococcus faecalis [6], the inhibition is 71%. Further, affinity in test [3] was put at a Ki of 510 µM.
As for `C[C@@H](N)/C=C/P(=O)(O)O`, in the test on Enterococcus faecalis [4], the inhibition came out at 24%.
`C[C@@H](N)C(O)C(O)P(=O)(O)O` (some centres undefined) came in with an inhibition with Enterococcus faecalis [1] of 32%.
The same measure, in the same setting: with `C[C@@H](N)C(=O)CCP(=O)(O)O` the figure was 10%.

Broadly, the inhibition is the relative decrease from the control value, in per cent. Low values mean a weak effect, high ones a strong effect. One may read the IC50 as the concentration that inhibits the measured activity by half. The low end stands for inhibition by little substance, the high end for a need for much substance. The Ki is a dissociation constant, usually derived from enzyme kinetics or from competition with a known ligand. A high value points to weaker binding.
